# Assay results pooled from the literature.
# Protocols differ between the studies behind these lines.
# Target: Mitogen-activated protein kinase kinase kinase kinase 2 (MAP4K2, Homo sapiens, UniProt Q12851)
# Sequence (Q12851 1-820, as in one of the studies): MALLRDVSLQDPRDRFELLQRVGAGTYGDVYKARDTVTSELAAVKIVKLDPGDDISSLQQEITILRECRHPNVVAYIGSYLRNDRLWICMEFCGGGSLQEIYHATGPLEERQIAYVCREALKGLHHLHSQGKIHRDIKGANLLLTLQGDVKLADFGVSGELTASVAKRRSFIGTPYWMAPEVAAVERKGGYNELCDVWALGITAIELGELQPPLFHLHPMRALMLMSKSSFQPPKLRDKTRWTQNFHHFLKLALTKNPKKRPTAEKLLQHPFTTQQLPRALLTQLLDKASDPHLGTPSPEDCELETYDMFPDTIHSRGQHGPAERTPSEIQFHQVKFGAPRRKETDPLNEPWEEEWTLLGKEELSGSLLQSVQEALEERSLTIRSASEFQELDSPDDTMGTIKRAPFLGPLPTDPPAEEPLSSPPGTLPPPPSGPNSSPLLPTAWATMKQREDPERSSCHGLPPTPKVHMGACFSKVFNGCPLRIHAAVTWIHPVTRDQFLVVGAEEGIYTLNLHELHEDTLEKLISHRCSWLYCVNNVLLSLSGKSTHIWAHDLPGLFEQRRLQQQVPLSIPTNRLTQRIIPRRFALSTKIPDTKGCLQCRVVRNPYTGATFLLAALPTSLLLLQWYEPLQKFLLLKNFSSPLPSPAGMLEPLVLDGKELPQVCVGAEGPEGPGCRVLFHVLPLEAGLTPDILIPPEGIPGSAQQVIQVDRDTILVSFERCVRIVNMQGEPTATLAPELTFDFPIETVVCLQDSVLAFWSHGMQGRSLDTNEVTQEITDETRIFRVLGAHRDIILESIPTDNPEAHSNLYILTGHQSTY
SMILES,effect on,method,tested at,remaining binding
CN(CCCC(F)(F)F)c1nccc(-c2cnn3ncccc23)n1,binding,,1 µM,100%
O=C(NCCCN1CCOCC1)c1ccc(Nc2nccc(-c3cc4ccccc4s3)n2)cc1,binding,competition with immobilised ligand,1 µM,73%
O=C(NC[C@@H]1[C@H]2CN(C(=O)OCc3cc(C(F)(F)F)cc(C(F)(F)F)c3)C[C@@H]12)c1ccc2[nH]nnc2c1,cell-free assay,competition with immobilised ligand,1 µM,92%
COc1cnc(Nc2cccc(S(N)(=O)=O)c2)nc1N1CCN(c2ccccc2)CC1,binding,competition with immobilised ligand,1 µM,78%
O=C(N1CCS(=O)(=O)CC1)N1C[C@H](c2ccc(OC(F)(F)F)cc2)C[C@H](c2nc(C3CC3)no2)C1,cell-free assay,competition with immobilised ligand,1 µM,94%
CN(c1nccc(-c2cnn3ncccc23)n1)C1CC1,binding,,1 µM,100%
c1cncc(-c2cccc(Nc3nccc(NC4CCCCC4)n3)c2)c1,binding,competition with immobilised ligand,10 µM,67%
CN(C)c1nccc(-c2cnc3ncccn23)n1,binding,,1 µM,54%
C[C@@H](c1ccc(-n2cnc3c(N)ncnc32)cc1)N1CCc2nn(C)c(Cc3ccccc3)c2C1=O,binding,competition with immobilised ligand,0.1 µM,100%
Cc1c[nH]c2nccc(Oc3c(F)cc(Nc4cc(Cl)nc(N)n4)cc3F)c12,cell-free assay,competition with immobilised ligand,0.1 µM,69%
CC1CCCN1c1nccc(-c2cnn3ncccc23)n1 (stereo not shown),binding,,1 µM,100%
O=C(NCc1ncc(C(F)(F)F)cc1Cl)c1ccc2c(c1)C1(CCS(=O)(=O)CC1)[C@@H](C1CC1)N2S(=O)(=O)c1ccc(F)cc1,cell-free assay,competition with immobilised ligand,1 µM,91%
F[C@@H]1CCN(c2nccc(-c3cnn4ncccc34)n2)C1,binding,,1 µM,100%
CO[C@H]1CC[C@H](CNc2ccc(S(=O)(=O)NC(=O)c3ccc(N4CCN(CC5=C(c6ccc(Cl)cc6)CC(C)(C)CC5)CC4)cc3Oc3cnc4[nH]ccc4c3)cc2[N+](=O)[O-])CC1,cell-free assay,competition with immobilised ligand,1 µM,83%
O=C(NCC1CCOCC1)c1n[nH]cc1NC(=O)c1c(F)cccc1F,binding,competition with immobilised ligand,1 µM,100%
COc1ncc2cc3ccccc3nc2c1C#N,cell-free assay,competition with immobilised ligand,5 µM,84%
C[C@@H]1CCN(c2nccc(-c3cnn4ncccc34)n2)C1,binding,,1 µM,70%
O=C(O)c1cc(-c2ccc(C3CCNCC3)cc2)c2ccc(-c3ccc(C(F)(F)F)cc3)cc2c1,cell-free assay,competition with immobilised ligand,1 µM,100%
O=C(NCCCN1CCOCC1)c1ccc(Nc2ncc(Cl)c(-c3ccc(Cl)s3)n2)cc1,binding,competition with immobilised ligand,1 µM,31%
C[C@H](c1cccc(C#N)c1)n1cc(Cl)cc(C(N)=O)c1=N,cell-free assay,competition with immobilised ligand,1 µM,99%
O=C(c1ccc(Nc2ncc(Cl)c(-c3ccc(Cl)s3)n2)cc1)N1CCC(N2CCCC2)CC1,binding,competition with immobilised ligand,1 µM,15%
CNC(=O)[C@@H]1CC[C@@H](n2c(-c3ccc4cnccc4c3)nc3ccc(C(=O)NCc4cccc(C(N)=O)c4)cc32)C1,binding,competition with immobilised ligand,1 µM,100%
